Lmaj promast: Leishmania major promastigote growth inhibition, primary screen; inhibition, % at 10 µM; hit rate 9% among 200,000; Leishmania major promastigotes, resazurin fluorescence viability; in the data active = inhibition above about 50%;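 also: promastigotes grown with compound for 44 hours at 28 °C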
NALP1 inh: NALP1 inflammasome inhibitors in reconstituted yeast, colorimetric, S. cerevisiae, triplicate retest; hit rate 0.61% among 280,000; S. cerevisiae NALP1/ASC/caspase-1 growth, X-gal OD620, 72 h; inhibition, % at 10 µM; in the data active = inhibition mostly above about 24%, no sharp cut-off; inactive = mostly below about 32%
NLRP3 yeast inh: NALP3 inflammasome inhibitors in reconstituted yeast, primary screen, luminescence, uHTS. hit rate 0.39% among 330,000. Yeast reconstituted NLRP3/ASC/caspase-1, beta-gal luminescence, 24 h. inhibition, % at 10 µM;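 active = inhibition of 50% or more; inactive = inhibition below 50%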;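 also: plate controls were induced DMSO wells for no effect and uninduced yeast grown without galactose for full effect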
Calb FLC: C. albicans growth inhibition with fluconazole, primary screen, CaCi-2 strain, Alamar Blue fluorescence | C. albicans CaCi-2 + fluconazole, 48 h | growth inhibition, % (no concentration beside the values) | hit rate 0.57% among 300,000 | AID 1979, 2009;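 active = growth inhibition above about 58% in most replicates, limit read from the data, passing the limit was not always enough; inconclusive = exactly half the replicates above a set limit; inactive = most replicates below a set limit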;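 also: all wells also contain fluconazole at 8 µg/ml as a sub-toxic cotreatment; 0% = median of DMSO wells and 100% = median of geldanamycin control wells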
PolyA inhibitor: polyadenylation inhibitors in yeast reporter cells, primary screen, luminescence, S. cerevisiae. hit rate 0.02% among 300,000. S. cerevisiae SKY197-pL101 polyadenylation reporter, beta-gal luminescence; efflux-impaired pdr1/pdr3 knockout yeast; score 100 = 6 SD above DMSO. activity score, % at 12 µM;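 active = lowest replicate activity score at least 50, where 100 means six control SD above control mean; inconclusive = lowest score under 50 but half or more replicates reach 50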;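 also: yeast exposed to compound for 9 h at 30 °C; higher score means more reporter readthrough which indicates perturbed polyadenylation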
T cruzi repl: inhibitors of intracellular T. cruzi growth, primary screen, luminescence, NIH3T3 host cells; T. cruzi beta-gal in NIH3T3, 90 h; inhibition, % (test concentration not listed); hit rate 1.4% among 300,000;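 active = mean inhibition across valid replicates above about 55%, limit read from the data; inconclusive = mean below that limit but half or more replicates reach it; inactive = mean below it, under half of replicates reach it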;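 also: signal also drops with host cell toxicity which is not excluded here; 0% = plate median of DMSO wells and 100% = zero luminescence signal; higher percent means less beta-gal luminescence so fewer parasites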
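Read-out: Parasite load inhibition, % | Test system: Mouse NIH/3T3 fibroblasts infected with β-gal-expressing T. cruzi Tulahuen C4 | Amount: 5,000 cells/well | Medium: DMEM, 2% fetal bovine serum | Signal: GalScreen β-gal luminescence, detergent lysis, 60 min | Timing: 3 h attach, ≥90 h co-culture | Also added: Tulahuen C4 trypomastigotes, 5000/well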
Lmaj promast 1uM: Leishmania major promastigote growth inhibition, confirmation, 1 µM repeat of primary hits. shares compounds with Lmaj promast. L. major promastigote growth, resazurin fluorescence, 48 h. inhibition, % at 1 µM. hit rate 13% among 1,100. AID 1258, 2008;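 active = inhibition above about 50% in both repeat tests, limit read from the data; inconclusive = one repeat under the set limit, the other over it; inactive = both repeats under the set limit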
Active calls of the source: *; u = inconclusive; x = no result shown. This is one part of a sample in which hits are shown more often than they occur.

SMILES	Lmaj promast	NALP1 inh	NLRP3 yeast inh	Calb FLC	PolyA inhibitor	T cruzi repl	Lmaj promast 1uM
COc1cc2c(cc1NCc1ccccn1)oc1ccccc12	73*	-58	19	0	-2	13	-16
OCC1(Cc2ccccc2)CCN(C2CCN(c3ccccc3F)CC2)CC1	86*	10	35	-24	x	x	u
COc1ccc(C(=O)/C=C/c2cn(CN3CCN(C)CC3)c3ccccc23)cc1	93*	9	38	x	x	x	-5
O=C(CN1CCN(Cc2ccccc2Cl)CC1)N=Nc1c(O)[nH]c2ccccc12	7	32	9	3	-3	12	x
CN(Cc1ccccc1)C(=O)COC(=O)CN1C(=O)c2ccccc2C1=O	x	x	-4	x	x	x	x
CC1=Nc2ccccc2N=C(NC(=O)CSc2nnnn2-c2ccccc2)C1c1ccccc1 (stereo unspecified)	99*	9	15	1	-7	7	16
COC(=O)c1ccc(CN2CCCC(C(=O)c3ccccc3OC)C2)cc1 (stereo unspecified)	x	15	17	-4	-22	22	x
COC(=O)c1ccccc1NC(=S)NC(NC(=O)COc1ccccc1)C(Cl)(Cl)Cl (stereo unspecified)	99*	-1	7	17	5	-2	23
Cc1cc(C)c2c(CC(=O)N(CCC#N)Cc3cccnc3)coc2c1	81*	x	-1	-1	-11	34	9
O=C(O)CSCC(=O)N1CCN(c2nc3cc(Cl)ccc3s2)CC1	x	-5	8	-9	-1	-9	x
Cc1ccc(-c2cc(C(F)F)nc(NCc3cccnc3)n2)cc1	57*	6	12	u	12	60*	3
Cc1ccc(C(C[N+](=O)[O-])n2nc(C)cc2C)cc1 (stereo unspecified)	100*	11	32	0	-10	-16	36
Cc1nn(-c2ccccn2)c2c1C(=O)C(Br)CC2 (stereo unspecified)	100*	14	x	x	x	x	85*
COc1ccc(CCC(=O)Nc2cc(Cl)ccc2N2CCN(C)CC2)cc1	9	18	16	28	-21	23	x
Cn1c(C(=O)c2ccccc2[N+](=O)[O-])nc2ccccc21	9	11	23	17	-9	-20	x
Cc1csc(NC(=O)CSc2nnc(-c3ccc(S(=O)(=O)N4CCCC4)cc3)o2)n1	99*	17	11	3	13	0	-3
OC(CNCCNc1ncccc1C(F)(F)F)Cn1ccc2ccccc21 (stereo unspecified)	x	22	-3	-3	-6	24	x
COC(=O)c1ccc(-c2ccc(CNCC(O)c3ccccc3)o2)cc1 (stereo unspecified)	99*	x	-20	-15	-6	41	55*
Cc1ccccc1C(=O)NC(CC(C)C)C(=O)OCC(=O)c1c(N)n(C)c(=O)n(C)c1=O (stereo unspecified)	-7	9	11	7	11	-10	x
COC(=O)C1=C(C(=O)OC)SC2(S1)C(C(=O)OC)=C(C(=O)OC)SC1=C2c2cccc(C)c2NC1(C)C	100*	6	23	12	1	26	6
Cc1ccc(Oc2ccc(S(=O)(=O)N3CCOCC3)cc2C(N)=O)c(-n2nc3ccccc3n2)c1	54*	1	10	9	3	-2	-8
c1ccc(-n2nnnc2-c2cnc(-c3cccnc3)nc2-c2cccs2)cc1	95*	-3	-7	17	-24	38	-13
CCOc1cc(-c2nccc3cc(OC)c(OC)cc23)cc(OCC)c1OCC	x	-6	15	2	3	19	x
CSc1nc(C(=O)N2CCCC(Nc3ccc(C)c(C)c3)C2)cs1 (stereo unspecified)	x	13	32	-5	-18	11	x
CC1CCC(C(C)C)C(OCC(O)CNC(C)C)C1 (stereo unspecified)	x	x	-2	7	1	3	x
SMILES	Lmaj promast	NALP1 inh	NLRP3 yeast inh	Calb FLC	PolyA inhibitor	T cruzi repl	Lmaj promast 1uM
CC(C)(C)c1ccc(OCC(O)CN2CCN(C(=O)c3ccccc3)CC2)cc1 (stereo unspecified)	x	x	-3	-4	12	3	x
Cc1nnc(Sc2nc3ccccc3o2)c2ccccc12	64*	19	40	5	-1	5	-3
O=C(N/N=C/c1ccccc1OCc1ccccc1Cl)c1cccnc1	91*	-4	17	-10	-10	4	-11
N#CC1=C(N)OC2=C(C(=O)CC(c3ccco3)C2)C1c1ccc(OCc2c(F)cccc2Cl)cc1 (stereo unspecified)	11	24	12	-6	-14	6	x
Cc1ccccc1Cn1nnc(C(=O)Nc2cccc(C)c2C)c1N	95*	24	-4	29	13	-14	-15
CCC(=O)Nc1nc(C)c(-c2csc(Nc3ccccn3)n2)s1	62*	7	1	0	-14	12	6
CS(=O)(=O)c1ccc(C(=O)N2CCN(Cc3ccccc3)CC2)cc1	-3	4	19	-11	-4	-4	x
Cc1nn(-c2ccccc2)c2c1C(O)n1c(nc3ccccc31)S2 (stereo unspecified)	58*	29	14	12	-3	-8	-7
COc1ccc(OCC(O)CNC2CCCC2)cc1 (stereo unspecified)	x	-8	8	-1	-15	-1	x
O=C1CS/C(=N/N=C/c2cccs2)N1Cc1ccc(F)cc1	x	x	27	-1	-23	12	x
CCN=C1S/C(=C\c2ccc(N3CCOCC3)cc2C)C(=O)N1CC	69*	12	14	28	19	8	-17
Cc1c(Nc2ncccc2C(=O)O)cccc1C(F)(F)F	x	x	10	5	1	18	x
COc1cc(C)nc(N2CCC(C(=O)NCC3CCCO3)CC2)n1 (stereo unspecified)	x	x	18	-30	18	3	x
O=C(O)CCC(=O)N1CC=C(c2ccccc2)CC1	63*	7	-3	-14	-19	15	-7
O=C1NC(=S)N/C1=C\c1cccnc1	x	x	13	0	18	2	x
O=C1C=C(c2ccc3c(c2)OCCO3)C[C@@H](c2ccc(F)cc2)C1	x	x	1	x	x	x	x
Cc1ccc(-c2nn(CCC(=O)NN3CCOCC3)c(=O)c3ccccc23)cc1	x	38	4	4	0	0	x
CN1CCN(c2ncnc3c2[nH]c2ccc(F)cc23)CC1	13	22	15	1	0	30	x
CCc1cc(=O)oc2cc(C)cc(OCC(=O)NCC(O)c3ccccc3)c12 (stereo unspecified)	x	-1	7	-2	9	6	x
CCN1CCN(c2cc(SC(C)C)nc(-c3ccc(OC)cc3)n2)CC1	100*	16	x	-11	5	41	0
N#Cc1c(SCc2nc3ccccc3[nH]2)nc2c(c1C(F)(F)F)CCC2	12	x	x	x	x	x	x

Screens: PubChem BioAssay, several laboratories
